Tests used:
MUC5AC = MUC5AC (Sus scrofa, UniProt A0A8W4FM62); assay: Equilibrium dialysis; type: binding, pig; conditions: mucin 0.5% w/v; for Mucin binding rank within the NIH Clinical Collection (NCC) set (ΔG): in PBS, 41 NCC molecules, 200 nM
[1] = cited from earlier work
[2] = tested on: P. aeruginosa strain PAO1; assay: Colistin efficacy; type: cell-based, Pseudomonas aeruginosa; conditions: colistin 8 or 16 μg/mL, 24 h
[3] = tested on: P. aeruginosa strain PAO1; assay: Colistin MIC by modified broth microdilution assay; type: cell-based, Pseudomonas aeruginosa; conditions: in MHB, 37 °C, 24 hours, visual inspection
Procedure, shortened: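 PAO1 grown overnight in Mueller-Hinton II broth (MHB) at 37 °C, then diluted into fresh MHB to about 3×10⁴ CFU/mL. Test compound stock in water was serially diluted 2-fold in MHB and mixed 1:10 with the inoculum (final 1 mg/mL to 0.4 μg/mL). Plates incubated 24 h at 37 °C. MIC taken as the lowest concentration with no visible growth.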

Sequence of MUC5AC (A0A8W4FM62 1-4915): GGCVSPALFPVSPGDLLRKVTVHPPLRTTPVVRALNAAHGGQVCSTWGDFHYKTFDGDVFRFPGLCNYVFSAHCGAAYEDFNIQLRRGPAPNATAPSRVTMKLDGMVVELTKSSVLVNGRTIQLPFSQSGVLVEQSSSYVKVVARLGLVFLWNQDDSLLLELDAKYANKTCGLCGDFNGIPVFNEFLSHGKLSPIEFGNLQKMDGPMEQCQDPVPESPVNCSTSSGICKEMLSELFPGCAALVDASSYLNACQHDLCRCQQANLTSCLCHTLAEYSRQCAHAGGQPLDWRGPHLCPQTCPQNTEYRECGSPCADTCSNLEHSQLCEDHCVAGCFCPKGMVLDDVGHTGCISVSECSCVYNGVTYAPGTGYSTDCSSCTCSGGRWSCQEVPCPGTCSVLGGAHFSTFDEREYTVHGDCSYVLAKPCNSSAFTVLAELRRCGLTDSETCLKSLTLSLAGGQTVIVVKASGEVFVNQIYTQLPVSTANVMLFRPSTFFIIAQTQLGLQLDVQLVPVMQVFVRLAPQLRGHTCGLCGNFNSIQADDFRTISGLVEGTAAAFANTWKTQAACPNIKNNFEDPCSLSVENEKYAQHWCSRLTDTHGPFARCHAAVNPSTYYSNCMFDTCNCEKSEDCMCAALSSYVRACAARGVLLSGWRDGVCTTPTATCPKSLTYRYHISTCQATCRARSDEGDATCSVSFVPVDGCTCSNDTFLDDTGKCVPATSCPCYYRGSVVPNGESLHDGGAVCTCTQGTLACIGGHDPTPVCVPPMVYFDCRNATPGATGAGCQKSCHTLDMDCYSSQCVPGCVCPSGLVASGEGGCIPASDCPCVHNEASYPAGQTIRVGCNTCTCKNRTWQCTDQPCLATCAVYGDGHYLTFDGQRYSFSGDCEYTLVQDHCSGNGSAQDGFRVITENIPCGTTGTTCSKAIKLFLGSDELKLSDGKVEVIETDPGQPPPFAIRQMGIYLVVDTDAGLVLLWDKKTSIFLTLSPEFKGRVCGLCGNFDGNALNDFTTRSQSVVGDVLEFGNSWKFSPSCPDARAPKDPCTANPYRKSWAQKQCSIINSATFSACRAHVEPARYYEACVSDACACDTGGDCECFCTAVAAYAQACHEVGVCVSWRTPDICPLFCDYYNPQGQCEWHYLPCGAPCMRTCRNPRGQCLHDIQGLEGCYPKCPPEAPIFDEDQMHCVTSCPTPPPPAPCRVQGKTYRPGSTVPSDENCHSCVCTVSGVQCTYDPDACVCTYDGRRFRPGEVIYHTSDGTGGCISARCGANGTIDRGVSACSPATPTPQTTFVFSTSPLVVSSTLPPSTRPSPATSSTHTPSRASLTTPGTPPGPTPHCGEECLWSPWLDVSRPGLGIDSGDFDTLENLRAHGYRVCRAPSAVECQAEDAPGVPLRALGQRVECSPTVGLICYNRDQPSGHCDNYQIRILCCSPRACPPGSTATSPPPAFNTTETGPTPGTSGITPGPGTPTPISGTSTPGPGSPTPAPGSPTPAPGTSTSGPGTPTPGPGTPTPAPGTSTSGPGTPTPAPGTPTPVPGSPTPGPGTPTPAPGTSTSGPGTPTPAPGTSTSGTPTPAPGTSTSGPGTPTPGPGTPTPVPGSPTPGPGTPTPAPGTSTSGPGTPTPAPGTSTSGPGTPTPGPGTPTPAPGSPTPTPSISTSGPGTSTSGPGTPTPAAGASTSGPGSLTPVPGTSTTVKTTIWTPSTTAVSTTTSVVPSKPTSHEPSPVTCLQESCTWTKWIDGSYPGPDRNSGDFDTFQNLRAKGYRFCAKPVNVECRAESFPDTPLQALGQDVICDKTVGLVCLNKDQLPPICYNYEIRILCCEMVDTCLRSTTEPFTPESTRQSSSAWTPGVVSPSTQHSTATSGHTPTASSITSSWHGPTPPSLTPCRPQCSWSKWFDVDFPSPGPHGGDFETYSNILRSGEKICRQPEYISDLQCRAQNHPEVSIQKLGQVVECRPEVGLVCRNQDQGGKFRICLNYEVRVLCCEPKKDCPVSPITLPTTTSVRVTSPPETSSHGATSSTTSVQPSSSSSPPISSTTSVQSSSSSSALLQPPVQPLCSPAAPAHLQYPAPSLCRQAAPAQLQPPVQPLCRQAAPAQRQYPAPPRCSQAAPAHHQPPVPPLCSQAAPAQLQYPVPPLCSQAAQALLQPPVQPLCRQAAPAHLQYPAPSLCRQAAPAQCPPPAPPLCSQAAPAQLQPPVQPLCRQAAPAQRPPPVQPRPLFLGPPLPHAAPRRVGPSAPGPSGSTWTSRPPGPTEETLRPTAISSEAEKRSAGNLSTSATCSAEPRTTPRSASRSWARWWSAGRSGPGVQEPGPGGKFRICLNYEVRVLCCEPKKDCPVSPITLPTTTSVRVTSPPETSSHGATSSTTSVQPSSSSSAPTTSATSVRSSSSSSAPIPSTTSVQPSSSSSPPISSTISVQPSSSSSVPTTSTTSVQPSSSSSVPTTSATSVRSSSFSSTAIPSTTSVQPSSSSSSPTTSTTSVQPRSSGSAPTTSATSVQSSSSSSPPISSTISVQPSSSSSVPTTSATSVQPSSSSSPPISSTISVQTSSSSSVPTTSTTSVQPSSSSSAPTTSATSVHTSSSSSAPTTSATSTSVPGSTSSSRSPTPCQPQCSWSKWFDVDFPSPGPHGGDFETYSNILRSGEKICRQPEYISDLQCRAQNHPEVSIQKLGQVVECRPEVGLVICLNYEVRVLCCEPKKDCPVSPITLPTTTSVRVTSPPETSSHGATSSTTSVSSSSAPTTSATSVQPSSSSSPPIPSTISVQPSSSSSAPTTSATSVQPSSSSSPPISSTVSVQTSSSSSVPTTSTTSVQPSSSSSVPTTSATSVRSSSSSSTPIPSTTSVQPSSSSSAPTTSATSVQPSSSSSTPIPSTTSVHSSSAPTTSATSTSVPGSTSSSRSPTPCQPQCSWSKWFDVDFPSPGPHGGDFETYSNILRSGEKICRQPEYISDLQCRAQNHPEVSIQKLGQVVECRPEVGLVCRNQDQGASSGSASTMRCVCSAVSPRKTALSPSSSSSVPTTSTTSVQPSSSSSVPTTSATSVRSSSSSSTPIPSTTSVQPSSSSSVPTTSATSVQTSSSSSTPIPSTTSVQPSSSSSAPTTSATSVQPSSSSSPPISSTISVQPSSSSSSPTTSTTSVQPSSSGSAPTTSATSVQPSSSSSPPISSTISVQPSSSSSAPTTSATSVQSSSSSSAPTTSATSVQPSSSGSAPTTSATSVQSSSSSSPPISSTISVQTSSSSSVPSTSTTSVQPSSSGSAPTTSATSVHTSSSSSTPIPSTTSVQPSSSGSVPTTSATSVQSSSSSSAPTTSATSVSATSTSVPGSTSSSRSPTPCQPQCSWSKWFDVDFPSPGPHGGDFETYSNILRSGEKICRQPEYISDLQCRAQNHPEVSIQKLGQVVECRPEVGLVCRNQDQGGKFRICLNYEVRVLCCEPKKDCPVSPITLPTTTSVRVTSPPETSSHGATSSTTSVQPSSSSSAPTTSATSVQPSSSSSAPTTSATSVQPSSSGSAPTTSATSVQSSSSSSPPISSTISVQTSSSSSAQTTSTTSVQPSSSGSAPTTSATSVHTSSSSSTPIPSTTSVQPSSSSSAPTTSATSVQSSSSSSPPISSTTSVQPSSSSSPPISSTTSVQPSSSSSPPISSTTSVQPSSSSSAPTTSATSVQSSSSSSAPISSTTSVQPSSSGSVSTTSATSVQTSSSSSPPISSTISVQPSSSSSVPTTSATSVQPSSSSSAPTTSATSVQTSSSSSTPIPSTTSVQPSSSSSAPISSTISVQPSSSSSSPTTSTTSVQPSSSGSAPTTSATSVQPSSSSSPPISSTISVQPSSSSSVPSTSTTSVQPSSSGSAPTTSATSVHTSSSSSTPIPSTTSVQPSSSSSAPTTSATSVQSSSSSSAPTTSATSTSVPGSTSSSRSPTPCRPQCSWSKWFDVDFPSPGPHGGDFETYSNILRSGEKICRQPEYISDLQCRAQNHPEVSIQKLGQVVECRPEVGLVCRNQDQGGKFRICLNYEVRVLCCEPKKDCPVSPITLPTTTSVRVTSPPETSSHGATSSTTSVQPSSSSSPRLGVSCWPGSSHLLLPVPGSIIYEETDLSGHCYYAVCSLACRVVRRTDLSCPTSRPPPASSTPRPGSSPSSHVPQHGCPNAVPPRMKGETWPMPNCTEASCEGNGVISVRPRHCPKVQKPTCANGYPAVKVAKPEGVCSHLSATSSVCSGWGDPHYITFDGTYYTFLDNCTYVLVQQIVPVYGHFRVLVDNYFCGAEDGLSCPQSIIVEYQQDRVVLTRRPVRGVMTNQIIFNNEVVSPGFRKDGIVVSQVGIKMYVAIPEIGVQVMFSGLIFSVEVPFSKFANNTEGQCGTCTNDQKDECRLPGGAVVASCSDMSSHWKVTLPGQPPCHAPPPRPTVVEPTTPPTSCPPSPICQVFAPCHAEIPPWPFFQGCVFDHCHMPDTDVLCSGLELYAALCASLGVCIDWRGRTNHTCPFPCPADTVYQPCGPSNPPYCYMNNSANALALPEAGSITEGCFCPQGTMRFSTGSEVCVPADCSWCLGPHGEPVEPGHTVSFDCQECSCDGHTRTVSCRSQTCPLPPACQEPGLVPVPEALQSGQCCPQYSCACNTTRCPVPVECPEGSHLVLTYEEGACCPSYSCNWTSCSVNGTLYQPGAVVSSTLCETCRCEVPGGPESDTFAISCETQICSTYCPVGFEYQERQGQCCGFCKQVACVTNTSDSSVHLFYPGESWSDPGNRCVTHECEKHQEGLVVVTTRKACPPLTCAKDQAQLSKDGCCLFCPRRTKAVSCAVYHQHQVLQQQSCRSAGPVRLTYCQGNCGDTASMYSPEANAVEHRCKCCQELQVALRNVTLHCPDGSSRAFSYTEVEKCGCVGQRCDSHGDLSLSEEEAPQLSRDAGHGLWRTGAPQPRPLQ

| Molecule | Mucin binding rank within the NIH Clinical Collection (NCC) set (ΔG) (MUC5AC) | Molecular charge [1] | further results |
| --- | --- | --- | --- |
| Nc1nc(Cl)nc2c1ncn2[C@H]1C[C@H](O)[C@@H](CO)O1 [cladribine] | four strongest mucin binders | – | – |
| O=c1c(-c2ccccc2)c1-c1ccccc1 [diphencyprone] | four strongest mucin binders | – | – |
| COc1cccc2c1C(=O)c1c(O)c3c(c(O)c1C2=O)C[C@@](O)(C(=O)CO)C[C@@H]3O[C@H]1C[C@H](N)[C@H](O)[C@H](C)O1 [doxorubicin] | four strongest mucin binders | – | – |
| CNCCCC12CCC(c3ccccc31)c1ccccc12 [maprotiline] | four strongest mucin binders | – | – |
| NC[C@H]1O[C@H](O[C@H]2[C@H](O)[C@@H](O[C@H]3O[C@H](CO)[C@@H](O)[C@H](N)[C@H]3O)[C@H](N)C[C@@H]2N)[C@H](N)C[C@@H]1O [tobramycin] | – | +5 | – |
| colistin | – | +5 | Binding to mucin (ΔG; negative ΔG implies binding) (MUC5AC; colistin 10 μM, 4 h, 37 °C): bound to mucin; Effect of methylcellulose on colistin activity (surviving PAO1 cells, CFU) ([2]; MC 0.5% w/v in MHB): negligible effect; Effect of mucin on colistin activity (surviving PAO1 cells, CFU) ([2]; mucin 0.5% w/v in MHB): inhibited the effect of colistin to a substantial degree; MIC [3]: 8 mg/L |

— PMC6581564 (Biomacromolecules, 2019)
